The text below walks through data of ChEMBL document CHEMBL5380787, “Optimized M24B Aminopeptidase Inhibitors for CARD8 Inflammasome Activation” (J Med Chem, 2023).

The test system of assay [1] is MV4-11. Put plainly: Cytotoxicity against human MV4-11 cells assessed as reduction in cell viability incubated for 24 hrs by celltiter-glo assay. Type of assay: functional, cell-based. The following applies: MV4-11, 24 h. In a few lines: (§1)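 MV4;11 cells (WT or CASP1−/−), grown in RPMI 1640 with 10% FBS at 37 °C, 5% CO2, plated 2000 cells/well, dosed by pintool across 100 μM to 15.2 nM in three-fold steps for 24 h. Viability by CellTiter-Glo luminescence after 2 min shaking and 10 min at 25 °C. IC50 as mean ± SEM of three biological replicates.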

Assay [2] relates to MV4-11. Description: Cytotoxicity against human MV4-11 cells assessed as reduction in cell viability at 0.015 to 100 uM incubated for 24 hrs by celltiter-glo assay. The class given is functional. The following applies: dose 0.015-100 µM. In a few lines: as §1
For orientation: Cellular ATP, detected with luciferase, serves as a proxy for viable cell number.

In assay [3] the test system is MV4-11. Put plainly: Cytotoxicity against CASP1 knockout human MV4-11 cells assessed as reduction in cell viability at 0.015 to 100 uM incubated for 24 hrs by celltiter-glo assay. Type of assay: functional. The following applies: dose 0.015-100 µM. In a few lines: as §1
The target in the next assay is T1, Xaa-Pro dipeptidase (Homo sapiens, UniProt P12955).
T1 sequence (P12955 whole entry): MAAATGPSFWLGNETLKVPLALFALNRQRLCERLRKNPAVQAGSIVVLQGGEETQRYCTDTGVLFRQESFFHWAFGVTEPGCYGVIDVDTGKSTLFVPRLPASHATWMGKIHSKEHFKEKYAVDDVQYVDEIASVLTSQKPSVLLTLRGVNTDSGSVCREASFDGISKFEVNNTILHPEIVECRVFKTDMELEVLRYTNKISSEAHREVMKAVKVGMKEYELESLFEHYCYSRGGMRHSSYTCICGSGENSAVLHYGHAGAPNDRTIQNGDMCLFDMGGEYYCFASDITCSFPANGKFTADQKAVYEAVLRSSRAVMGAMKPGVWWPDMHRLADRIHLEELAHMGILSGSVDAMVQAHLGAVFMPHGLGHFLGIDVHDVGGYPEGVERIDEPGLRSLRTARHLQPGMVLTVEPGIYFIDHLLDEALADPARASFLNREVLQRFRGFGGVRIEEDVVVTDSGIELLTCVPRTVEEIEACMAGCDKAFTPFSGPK
Description: Inhibition of recombinant human PEPD using Ala-Pro as substrate assessed as alanine release by measuring increase in fluorescense signal by fluorescence based analysis.

The subject of assay [4] is MV4-11. Put plainly: Cytotoxicity against CASP1 knockout human MV4-11 cells assessed as reduction in cell viability incubated for 24 hrs by celltiter-glo assay. Particulars: MV4-11, 24 h. Type of assay: functional, cell-based. The method in brief: as §1

With `COC(=O)[C@@H]1CCCN1C(=O)[C@@H](O)[C@@H](N)c1ccco1`, the IC50 in the assay with MV4-11 [1] turned out to be 14 µM. Moreover, the Activity is on record as 23% in the assay on MV4-11 [2] and 71% in the assay with MV4-11 [3].
Take `CC(C)C[C@@H](N)[C@H](O)C(=O)N1CCC[C@H]1C(N)=O`: the IC50 in the assay with MV4-11 [1] turned out to be 17 µM. The Activity is on record as 35% in the assay with MV4-11 [2] and 96% with MV4-11 [3].
The like results for `COC(=O)[C@@H]1CCCN1C(=O)[C@@H](O)[C@H](N)C(C)C` were, in that order, 46 µM, 23% and 104%.
In the same order, the values of `CC(C)CCNC(=O)[C@@H]1CCCN1C(=O)[C@@H](O)[C@H](N)CC(C)C` are 15 µM, 20% and 92%.
Consider `COC(=O)[C@@H]1CC2(CC2)CN1C(=O)[C@@H](O)[C@H](N)CC(C)C`, for which the IC50 with MV4-11 [1] came out at 8.1 µM. Moreover, the Activity in the assay on MV4-11 [2] stood at 43%; in the assay on MV4-11 [3] it was 101%.
Consider `COC(=O)[C@H](Cc1ccccc1)NC(=O)[C@@H](O)[C@H](N)CC(C)C`, for which the results for the IC50 in the assay on MV4-11 [1] and on Xaa-Pro dipeptidase were 5.4 µM and greater than 100 µM, respectively. The values for the Activity in the assay on MV4-11 [2] and in the assay on MV4-11 [3] were 8% and 7%, respectively.
Consider `C[C@H](NC(=O)[C@@H]1CCCN1C(=O)[C@@H]1CCCN1C(=O)[C@@H](O)[C@H](N)Cc1ccccc1)C(N)=O`, for which the IC50 in the assay with MV4-11 [4] and in the assay on MV4-11 [1] was greater than 20 µM throughout.
For `COC(=O)[C@@H]1CCCN1C(=O)[C@@H](O)[C@H](N)c1ccccc1`, the IC50 with MV4-11 [1] stood at 15 µM. Further, the Activity amounted to 32% in the assay with MV4-11 [2] and 97% in the assay with MV4-11 [3].
Regarding `CC(C)C[C@@H](N)[C@H](O)C(=O)N1CCC[C@H]1CNS(C)(=O)=O`, the IC50 in the assay with MV4-11 [1] and on Xaa-Pro dipeptidase was greater than 100 µM each time. Besides, the Activity in the assay on MV4-11 [2] amounted to 89%; in the assay on MV4-11 [3] it was 97%.
On to `CC(C)C[C@H](NC(=O)[C@@H]1CCCN1C(=O)[C@@H](O)[C@H](N)CC(C)C)C(=O)N(C)C`, for which the IC50 in the assay with MV4-11 [1] turned out to be 8.2 µM.
Turning to `COC(=O)[C@H](CC(C)C)NC(=O)[C@@H](O)[C@H](N)CC(C)C`, the IC50 in the assay on MV4-11 [1] was found to be 19 µM. The figures for the Activity with MV4-11 [2] and in the assay on MV4-11 [3] were 30% and 12%, respectively.
In the same order, the values of `COC(=O)[C@@H]1CCCN1C(=O)[C@@H](O)[C@H](N)c1ccc2ccoc2c1` are 60 µM, 44% and 85%.
With `COC(=O)[C@@H]1C[C@H](C)CN1C(=O)[C@@H](O)[C@H](N)CC(C)C`, the IC50 in the assay with MV4-11 [1] turned out to be 5.6 µM. For the same compound, the Activity with MV4-11 [2] was determined as 10%; with MV4-11 [3], 96%.
With `CC(C)C[C@H](NC(=O)[C@@H]1CCCN1C(=O)[C@@H](O)[C@H](N)CC(C)C)C(=O)NC(C)(C)C`, the IC50 with MV4-11 [1] is 7.3 µM.
On the same count and under the same terms, the same measure for `CC(C)C[C@H](NC(=O)[C@@H]1CCCN1C(=O)[C@@H](O)[C@H](N)CC(C)C)C(=O)N1CCC1`: greater than 100 µM.
In the case of `COC(=O)[C@@H]1CCCN1C(=O)[C@@H](O)[C@H](N)CC(C)(C)C`, the IC50 in the assay on MV4-11 [1] was greater than 100 µM. Moreover, the figures for the Activity with MV4-11 [2] and in the assay on MV4-11 [3] were 20% and 100%, respectively.
The like results for `CCCC[C@@H](N)[C@H](O)C(=O)N1CCC[C@H]1C(=O)OC` were, in that order, 11 µM, 20% and 98%.
In the same order, the values of `CONC(=O)[C@@H]1CCCN1C(=O)[C@@H](O)[C@H](N)CC(C)C` are greater than 100 µM, 95% and 103%.
`CC(C)C[C@H](NC(=O)[C@@H]1CCCN1C(=O)[C@@H](O)[C@H](N)CC(C)C)C(N)=O`: the IC50 in the assay with MV4-11 [1] is greater than 100 µM.
Take `COC(=O)[C@@H]1C[C@H](F)CN1C(=O)[C@@H](O)[C@H](N)CC(C)C`: in the assay with MV4-11 [1], the IC50 was 61 µM. Also, the Activity is reported as 32% in the assay with MV4-11 [2] and 94% in the assay with MV4-11 [3].
On to `CONC(=O)[C@H](CC(C)C)NC(=O)[C@@H]1CCCN1C(=O)[C@@H](O)[C@H](N)CC(C)C`, for which the IC50 in the assay with MV4-11 [1] is greater than 100 µM.
With `CC(C)C[C@H](NC(=O)[C@@H]1CCCN1C(=O)[C@@H](O)[C@H](N)CC(C)C)C(=O)NCCF`, the IC50 in the assay on MV4-11 [1] was determined as 3 µM.
`COC(=O)[C@@H]1C[C@H](O)CN1C(=O)[C@@H](O)[C@H](N)CC(C)C`: the IC50 in the assay with MV4-11 [1] and on Xaa-Pro dipeptidase was greater than 100 µM throughout. Also, the Activity in the assay on MV4-11 [2] stood at 99%; in the assay with MV4-11 [3], 102%.
As for `COC(=O)[C@@H]1CCCN1C(=O)[C@@H](O)[C@H](N)CCC(F)(F)F`, the IC50 in the assay with MV4-11 [1] is greater than 100 µM. Further, the Activity in the assay with MV4-11 [2] was 68%; in the assay on MV4-11 [3], 100%.
In the same order, the values of `COC(=O)[C@@H]1CCCN1C(=O)[C@@H](O)[C@H](N)C1CC1` are greater than 100 µM, 85% and 102%.
Consider `CC(C)C[C@@H](N)[C@H](O)C(=O)N1CCCC1`, for which the IC50 in the assay on MV4-11 [1] and at Xaa-Pro dipeptidase was greater than 100 µM throughout. Further, the Activity with MV4-11 [2] stood at 91%; in the assay on MV4-11 [3], 85%.
As to `CC(C)C[C@H](NC(=O)[C@@H]1CCCN1C(=O)[C@@H](O)[C@H](N)CC(C)C)C(=O)NCCc1ccc(-c2ccccc2)cc1`, the IC50 with MV4-11 [1] came to 0.65 µM.
Regarding `COC(=O)[C@@H]1CCCN1C(=O)[C@@H](O)[C@@H](N)c1cccs1`, the IC50 with MV4-11 [1] is 10 µM. Further, the Activity in the assay on MV4-11 [2] is 22%; in the assay with MV4-11 [3] it was 71%.
For `CC(C)C[C@H](NC(=O)[C@@H]1CCCN1C(=O)[C@@H](O)[C@H](N)CC(C)C)C(=O)NS(=O)(=O)N(C)C`, the IC50 in the assay on MV4-11 [1] is greater than 100 µM.
For the compound `COC(=O)[C@@H]1CCCN1C(=O)[C@@H](O)[C@H](N)C12CC3CC(CC(C3)C1)C2`, the IC50 in the assay on MV4-11 [1] was greater than 100 µM. In addition, the Activity in the assay with MV4-11 [2] came out at 83%; in the assay with MV4-11 [3] it was 98%.
Regarding `COC(=O)[C@@H]1CCCN1C(=O)[C@@H](O)[C@H](N)CCCCO`, the IC50 in the assay with MV4-11 [1] was greater than 100 µM. The Activity is listed as 87% in the assay on MV4-11 [2] and 92% in the assay with MV4-11 [3].
Consider `CC(C)C[C@@H](N)[C@H](O)C(=O)N1CCC[C@H]1c1nnn[nH]1`, for which the IC50 in the assay with MV4-11 [1] is greater than 100 µM. Besides, the Activity in the assay on MV4-11 [2] is 85%; in the assay with MV4-11 [3], 95%.
The like results for `COC(=O)[C@@H]1CCCN1C(=O)[C@@H](O)[C@H](N)Cc1ccccc1` were, in that order, greater than 100 µM, 73% and 97%.
Turning to `CC(C)CCNC(=O)[C@H](CC(C)C)NC(=O)[C@@H]1CCCN1C(=O)[C@@H](O)[C@H](N)CC(C)C`, the IC50 with MV4-11 [1] was 1 µM.
The same measure, in the same setting: the same measure for `CC(C)C[C@H](NC(=O)[C@@H]1CCCN1C(=O)[C@@H](O)[C@H](N)CC(C)C)C(=O)NCCc1ccc2ccccc2c1`: 0.43 µM.

For orientation: IC50 means the midpoint of a concentration-inhibition curve.
